Measurements: ChEMBL document CHEMBL3120107, “Cytotoxic cardiac glycosides and coumarins from Antiaris toxicaria” (2014)
Values after ≈ are worked out from the molar mass of the structure shown.

How the values were obtained:
PC-3 = assay: Cytotoxicity against human PC3 cells assessed as growth inhibition after 72 hrs by SRB assay; type: functional; conditions: for EC50: Homo sapiens, PC-3, 72 h, read-out: ED50 (the source's name)
Summary of the method: (§1)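 Sulforhodamine B assay run by NCI-validated procedure. Cells grown at 37 °C under humidified 5% CO2 in RPMI-1640 with 25 mM HEPES, […] (w/v) sodium bicarbonate, 10% (v/v) FBS and 100 μg/mL kanamycin. Compounds came from DMSO stocks, with final DMSO ≤ 1% (v/v). Continuous exposure for 72 h. ED50 (μg/mL, 50% cell-number reduction) interpolated from dose-response data. Triplicate tests. Doxorubicin served as positive control.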

[1] = Cytotoxicity against human […] cells assessed as growth inhibition after 72 hrs by SRB assay; type: functional; conditions: for EC50: Homo sapiens, HCT9, 72 h, read-out: ED50 (the source's name); summary of the method: as §1
1A9 = assay: Cytotoxicity against human 1A9 cells assessed as growth inhibition after 72 hrs by SRB assay; type: functional; conditions: for EC50: Homo sapiens, 1A9, 72 h, read-out: ED50 (the source's name); summary of the method: as §1
CAKI-1 = assay: Cytotoxicity against human CAKI-1 cells assessed as growth inhibition after 72 hrs by SRB assay; type: functional; conditions: for EC50: Homo sapiens, CAKI-1, 72 h, read-out: ED50 (the source's name); summary of the method: as §1
A549 = assay: Cytotoxicity against human A549 cells assessed as growth inhibition after 72 hrs by SRB assay; type: functional; conditions: for EC50: Homo sapiens, A549, 72 h, read-out: ED50 (the source's name); summary of the method: as §1
SK-MEL-2 = assay: Cytotoxicity against human SK-MEL-2 cells assessed as growth inhibition after 72 hrs by SRB assay; type: functional; conditions: for EC50: Homo sapiens, SK-MEL-2, 72 h, read-out: ED50 (the source's name); summary of the method: as §1
MCF7 = assay: Cytotoxicity against human MCF7 cells assessed as growth inhibition after 72 hrs by SRB assay; type: functional; conditions: for EC50: Homo sapiens, MCF7, 72 h, read-out: ED50 (the source's name); summary of the method: as §1
[2] = Cytotoxicity against human U87MG cells assessed as growth inhibition after 72 hrs by SRB assay; type: functional, U-87MG ATCC; conditions: for EC50: Homo sapiens, U-87 MG, 72 h, read-out: ED50 (the source's name); summary of the method: as §1
[3] = Cytotoxicity against human KBVIN cells assessed as growth inhibition after 72 hrs by SRB assay; type: functional; conditions: for EC50: Homo sapiens, KBVIN, 72 h, read-out: ED50 (the source's name); summary of the method: as §1
KB = assay: Cytotoxicity against human KB cells assessed as growth inhibition after 72 hrs by SRB assay; type: functional; conditions: for EC50: Homo sapiens, KB, 72 h, read-out: ED50 (the source's name); summary of the method: as §1

Compound	EC50 (PC-3)	EC50 [1]	EC50 (1A9)	EC50 (CAKI-1)	EC50 (A549)	EC50 (SK-MEL-2)	EC50 (MCF7)	EC50 [2]	EC50 [3]	EC50 (KB)	ED50 (PC-3)	ED50 [1]	ED50 (1A9)	ED50 (CAKI-1)	ED50 (A549)	ED50 (SK-MEL-2)	ED50 (MCF7)	ED50 [2]	ED50 [3]	ED50 (KB)
C[C@@H]1O[C@@H](O[C@@H]2CC[C@@]3(CO)[C@H](CC[C@@H]4[C@@H]3CC[C@]3(C)[C@@H](C5=CC(=O)OC5)CC[C@]43O)C2)[C@H](O)[C@H](O)[C@H]1O[C@@H]1O[C@H](CO)[C@@H](O)[C@H](O)[C@H]1O [ANTIAROSIDE D]	0.53 µg/mL (≈ 0.758 µM)	1.9 µg/mL (≈ 2.72 µM)	0.74 µg/mL (≈ 1.06 µM)	0.93 µg/mL (≈ 1.33 µM)	0.38 µg/mL (≈ 0.544 µM)	0.31 µg/mL (≈ 0.444 µM)	1 µg/mL (≈ 1.43 µM)	4.2 µg/mL (≈ 6.01 µM)	1.9 µg/mL (≈ 2.72 µM)	1.7 µg/mL (≈ 2.43 µM)										
C[C@]12[C@H](O)C[C@H]3[C@@H](CC[C@]4(O)CCCC[C@]34C=O)[C@@]1(O)CC[C@@H]2C1=CC(=O)OC1 [ANTIARIGENIN]	1.2 µg/mL (≈ 2.97 µM)	4.5 µg/mL (≈ 11.1 µM)	0.12 µg/mL (≈ 0.297 µM)	1.3 µg/mL (≈ 3.21 µM)	0.59 µg/mL (≈ 1.46 µM)	0.41 µg/mL (≈ 1.01 µM)	1.3 µg/mL (≈ 3.21 µM)	4.6 µg/mL (≈ 11.4 µM)	5.1 µg/mL (≈ 12.6 µM)	5.3 µg/mL (≈ 13.1 µM)										
CO[C@H]1[C@@H](O[C@H]2CC[C@]3(C=O)[C@H]4CC[C@]5(C)[C@@H](C6=CC(=O)OC6)CC[C@]5(O)[C@@H]4CC[C@]3(O)C2)O[C@H](C)[C@@H](O)[C@H]1O (stereo in doubt; 21) [STROPHATHOJAVOSIDE]											0.052 µg/mL (≈ 0.0921 µM)	0.067 µg/mL (≈ 0.119 µM)	0.013 µg/mL (≈ 0.023 µM)	0.014 µg/mL (≈ 0.0248 µM)	0.016 µg/mL (≈ 0.0283 µM)	0.064 µg/mL (≈ 0.113 µM)	0.042 µg/mL (≈ 0.0744 µM)	0.078 µg/mL (≈ 0.138 µM)	0.051 µg/mL (≈ 0.0903 µM)	0.066 µg/mL (≈ 0.117 µM)
C[C@]12CC[C@H](O)C[C@@]1(O)CC[C@@H]1[C@@H]2CC[C@]2(C)[C@@H]([C@]3(O)COC(=O)C3)CC[C@]12O [ANTIAROTOXININ A]					4.3 µg/mL (≈ 10.5 µM)		15 µg/mL (≈ 36.7 µM)													
C[C@]12CC[C@H]3[C@@H](CC[C@@H]4C[C@@H](O)CC[C@@]43CO)[C@@]1(O)CC[C@@H]2C1=CC(=O)OC1	0.15 µg/mL (≈ 0.384 µM)	0.46 µg/mL (≈ 1.18 µM)	12 µg/mL (≈ 30.7 µM)	0.11 µg/mL (≈ 0.282 µM)	0.05 µg/mL (≈ 0.128 µM)	0.7 µg/mL (≈ 1.79 µM)	0.21 µg/mL (≈ 0.538 µM)	0.5 µg/mL (≈ 1.28 µM)	0.5 µg/mL (≈ 1.28 µM)	0.45 µg/mL (≈ 1.15 µM)										
C[C@]12CC[C@H]3[C@@H](CC[C@]4(O)C[C@@H](O)CC[C@]34CO)[C@@]1(O)CC[C@@H]2C1=CC(=O)OC1 [STROPHANTHIDOL]	0.81 µg/mL (≈ 1.99 µM)	6.4 µg/mL (≈ 15.7 µM)	0.66 µg/mL (≈ 1.62 µM)	0.67 µg/mL (≈ 1.65 µM)	0.14 µg/mL (≈ 0.344 µM)	0.57 µg/mL (≈ 1.4 µM)	0.69 µg/mL (≈ 1.7 µM)	2.9 µg/mL (≈ 7.13 µM)	3 µg/mL (≈ 7.38 µM)	2.7 µg/mL (≈ 6.64 µM)										
C[C@@H]1O[C@H](O[C@H]2CC[C@]3(C=O)[C@H]4C[C@@H](O)[C@]5(C)[C@@H](C6=CC(=O)OC6)CC[C@]5(O)[C@@H]4CC[C@]3(O)C2)[C@H](O)[C@H](O)[C@H]1O	0.05 µg/mL (≈ 0.0882 µM)	0.066 µg/mL (≈ 0.116 µM)	0.014 µg/mL (≈ 0.0247 µM)	0.015 µg/mL (≈ 0.0265 µM)	0.013 µg/mL (≈ 0.0229 µM)	0.065 µg/mL (≈ 0.115 µM)	0.018 µg/mL (≈ 0.0318 µM)	0.071 µg/mL (≈ 0.125 µM)	0.061 µg/mL (≈ 0.108 µM)	0.067 µg/mL (≈ 0.118 µM)										
C[C@]12CC[C@H]3[C@@H](CC[C@]4(O)C[C@@H](O)CC[C@]34C=O)[C@@]1(O)CC[C@@H]2C1=CC(=O)OC1 [STROPHANTHIDIN]	0.17 µg/mL (≈ 0.42 µM)	0.51 µg/mL (≈ 1.26 µM)	0.15 µg/mL (≈ 0.371 µM)	0.14 µg/mL (≈ 0.346 µM)	0.11 µg/mL (≈ 0.272 µM)	0.13 µg/mL (≈ 0.321 µM)	0.38 µg/mL (≈ 0.939 µM)	0.72 µg/mL (≈ 1.78 µM)	0.69 µg/mL (≈ 1.71 µM)	0.61 µg/mL (≈ 1.51 µM)										
C[C@@H]1O[C@H](O[C@@H]2CC[C@]3(C=O)[C@H]4CC[C@]5(C)[C@@H](C6=CC(=O)OC6)CC[C@]5(O)[C@@H]4CC[C@]3(O)C2)[C@H](O)[C@H](O)[C@H]1O [ANTIAROSIDE C]	0.42 µg/mL (≈ 0.763 µM)	1.5 µg/mL (≈ 2.72 µM)	0.39 µg/mL (≈ 0.708 µM)	0.32 µg/mL (≈ 0.581 µM)	0.48 µg/mL (≈ 0.872 µM)	0.26 µg/mL (≈ 0.472 µM)	1.4 µg/mL (≈ 2.54 µM)	1.7 µg/mL (≈ 3.09 µM)	1.6 µg/mL (≈ 2.91 µM)	1.5 µg/mL (≈ 2.72 µM)										
C[C@@H]1O[C@H](O[C@H]2CC[C@]3(C(=O)O)[C@H]4C[C@@H](O)[C@]5(C)[C@@H](C6=CC(=O)OC6)CC[C@]5(O)[C@@H]4CC[C@]3(O)C2)[C@H](O)[C@H](O)[C@H]1O [ANTIAROSIDE G]					5.3 µg/mL (≈ 9.1 µM)		17.5 µg/mL (≈ 30 µM)													
